The text below walks through data of ChEMBL document CHEMBL1122864, “1,2-Dihydro-2-oxo-6-(2,2-dimethylpropyl)-3-pyridinecarboxylic acid, analogues, and derivatives. A new class of oral hypoglycemic agents” (1985).

The species entered for test [1] is Rattus norvegicus. In words: Hypoglycemic activity in blood glucose at 2 hr (positive control) in the 18-h fasted normal rat. It counts as functional. The procedure, abridged: (§1)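 Sprague-Dawley-derived rats (120–130 g), fasted 18 h, in groups of four. Each got 0.5 mL by stomach tube of test compound (100 mg/kg), tolbutamide (25 mg/kg) or vehicle (carboxymethylcellulose/Polysorbate 80/NaCl/benzyl alcohol in water). Then 1.0 mL 12.5% glucose in 0.9% saline was given s.c. Barbiturate anesthesia at 110 min; vena cava blood drawn 9 min later.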

Test [2] has as its system Rattus norvegicus. In words: Hypoglycemic activity in blood glucose at 2 hr (treated) in the 18-h fasted normal rat at a dose of 100 mg/kg. It counts as functional. The method, boiled down: as §1
Test [3] relates to Rattus norvegicus. In words: Hypoglycemic activity in the 18-h fasted normal rat with respect to 1-butyl-3-(p-tolylsulphonyl)urea; inactive at 100 mg/kg at the second stage of testing. It counts as functional, organism-based. Also on record: dose 100 mg/kg. The method, boiled down:
(§2)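 In 18-h fasted rats (oral dosing, s.c. glucose load), activity was first confirmed, then compounds were retested at half-dose intervals alongside the positive control. Potency relative to tolbutamide came from a parallel line assay.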

The species entered for test [4] is Rattus norvegicus. In words: Hypoglycemic activity in the 18-h fasted normal rat with respect to 1-butyl-3-(p-tolylsulphonyl)urea. It counts as functional. The procedure, abridged:
as §2

The species named for test [5] is Rattus norvegicus. In words: Hypoglycemic activity in blood glucose at 2 hr (positive control) in the fasted-refed rat. It counts as functional. The method, boiled down:
(§3)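 Fasted-refed model: rats fasted 18 h, then given 2 mL liquid diet by stomach tube, otherwise handled as in the fasted-rat test. Blood glucose % change read at 2 h.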

The species entered for test [6] is Rattus norvegicus. In words: Hypoglycemic activity in blood glucose at 2 hr (treated) in the fasted-refed rat. It counts as functional. The procedure, abridged: as §3

Calls of active or inactive are those of the source. The rule behind the calls is not given here.

As to `CC(C)(C)Cc1ccnc(O)c1C(=O)O`, the Change in the test filed under Rattus norvegicus [1] is -34%; with Rattus norvegicus [2], -9%. Moreover, the Relative potency result in the test on Rattus norvegicus [3] was “inactive”.

Regarding `CC(C)(C)Cc1ccc(C(=O)O)cn1`, the figures for the Change in the test listed under Rattus norvegicus [1] and in the test on Rattus norvegicus [2] were -31% and -4%, respectively. Also, in the test with Rattus norvegicus [3], the Relative potency entry was “inactive”.

In the case of `CC(C)Cc1ccc(C(=O)O)c(=O)n1C`, the Change is on record as -22% in the test listed under Rattus norvegicus [1] and -36% in the test on Rattus norvegicus [2]. For the same molecule, in the test filed under Rattus norvegicus [4], the Relative potency is listed as 0.6.

On to `CC(C)Cc1ccc(C(=O)O)c(O)n1`, for which the Change in the test listed under Rattus norvegicus [1] is on record as -34%; in the test filed under Rattus norvegicus [5], -48%; with Rattus norvegicus [2], -61%; in the test filed under Rattus norvegicus [6] it was -54%. The molecule also registered a Relative potency in the test listed under Rattus norvegicus [4] of 1.

With `CC(C)(C)Cc1ccc(CC(=O)O)c(O)n1`, the Change in the test listed under Rattus norvegicus [1] and with Rattus norvegicus [2] was -25% each time. This molecule had a Relative potency in the test filed under Rattus norvegicus [4] of 0.25.

With `CCCCCCC(C)(C)c1ccc(C(=O)O)c(O)n1`, the Change in the test filed under Rattus norvegicus [1] is given as -37%; with Rattus norvegicus [2], 5%. In addition, in the test on Rattus norvegicus [3], the Relative potency result is “inactive”.

As to `CC(C)c1ccc(C(=O)O)c(O)n1`, the values for the Change in the test listed under Rattus norvegicus [1] and in the test on Rattus norvegicus [2] were -26% and -23%, respectively. In the test with Rattus norvegicus [3], the Relative potency result was “inactive”.

As to `CCC(C)(C)c1ccc(C(=O)O)c(O)n1`, the Change in the test listed under Rattus norvegicus [1] is recorded as -32%; in the test on Rattus norvegicus [2], -67%. For the same molecule, the Relative potency in the test filed under Rattus norvegicus [4] is 0.9.

As for `CC(C)(C)Cc1ccc(C(=O)O)c(O)n1`, the Change in the test filed under Rattus norvegicus [1] was -39%; in the test filed under Rattus norvegicus [5] it was -40%; in the test on Rattus norvegicus [2], -59%; in the test listed under Rattus norvegicus [6] it was -60%. In addition, in the test listed under Rattus norvegicus [4], the Relative potency was found to be 13.

Regarding `CC(C)(C)Cc1ccc(C(N)=O)c(O)n1`, the Change in the test filed under Rattus norvegicus [1] was -25%; with Rattus norvegicus [2] it was 30%. Also, in the test on Rattus norvegicus [3], the Relative potency result was “inactive”.

`CC(C)CCc1ccc(C(=O)O)c(O)n1`: the Change in the test listed under Rattus norvegicus [1] is on record as -28%; in the test on Rattus norvegicus [2] it was -4%. Besides, the Relative potency result with Rattus norvegicus [3] was “inactive”.

As to `CC(C)(C)c1ccc(C(=O)O)c(O)n1`, the Change in the test listed under Rattus norvegicus [1] is -39%; in the test filed under Rattus norvegicus [5], -40%; in the test on Rattus norvegicus [2], -69%; in the test filed under Rattus norvegicus [6] it was -58%. Further, the Relative potency in the test filed under Rattus norvegicus [4] was 1.

Turning to `CC(C)(C)Cc1ccc(-c2nn[nH]n2)c(O)n1`, the Change was -34% in the test filed under Rattus norvegicus [1] and -37% in the test on Rattus norvegicus [2]. In the test listed under Rattus norvegicus [4], this molecule returned a Relative potency of 1.6.

As for `CCC(C)(C)Cc1ccc(C(=O)O)c(O)n1`, the Change is listed as -38% in the test filed under Rattus norvegicus [1] and -54% in the test with Rattus norvegicus [2]. In the test listed under Rattus norvegicus [4], this molecule came in with a Relative potency of 3.8.

As for `CC(C)(C)CC1=NC(=O)CC=C1`, the results for the Change in the test filed under Rattus norvegicus [1] and with Rattus norvegicus [2] were -36% and -1%, respectively. Besides, the Relative potency result in the test with Rattus norvegicus [3] was “inactive”.

With `CCCCCCC(C)(C)Cc1ccc(C(=O)O)c(O)n1`, the Change in the test listed under Rattus norvegicus [1] is -37%; in the test with Rattus norvegicus [2] it was 8%. Also, the Relative potency result in the test with Rattus norvegicus [3] was “inactive”.

For the molecule `O=C(O)c1ccc(CC2CCC2)nc1O`, the results for the Change in the test filed under Rattus norvegicus [1] and in the test on Rattus norvegicus [2] were -37% and -14%, respectively. In the test with Rattus norvegicus [3], the Relative potency result is “inactive”.

In the case of `CCCCCc1ccc(C(=O)O)c(O)n1`, the Change is listed as -25% in the test filed under Rattus norvegicus [1] and -2% with Rattus norvegicus [2]. Further, in the test on Rattus norvegicus [3], the Relative potency result was “inactive”.

On to `Cn1c(CC(C)(C)C)ccc(C(=O)O)c1=O`, for which the Change in the test listed under Rattus norvegicus [1] is listed as -34%; in the test with Rattus norvegicus [2], -3%. For the same molecule, the Relative potency entry in the test with Rattus norvegicus [3] was “inactive”.

As for `CCOC(=O)c1ccc(CC(C)(C)C)nc1O`, the Change in the test filed under Rattus norvegicus [1] is recorded as -42%; in the test with Rattus norvegicus [2], -54%. Besides, the Relative potency in the test listed under Rattus norvegicus [4] turned out to be 7.4.

For `Cc1ccc(C(=O)O)c(O)n1`, the Change is given as -34% in the test listed under Rattus norvegicus [1] and 1% with Rattus norvegicus [2]. For the same molecule, the Relative potency result in the test on Rattus norvegicus [3] is “inactive”.

Regarding `CC(C)(C)Cc1ccc(C(=O)[O-])c(O)n1.[Na+]`, the values for the Change in the test listed under Rattus norvegicus [1] and in the test on Rattus norvegicus [2] were -26% and -56%, respectively. Moreover, the Relative potency in the test listed under Rattus norvegicus [4] is recorded as 7.9.

`O=C(O)c1ccc[nH]c1=O`: the Change in the test listed under Rattus norvegicus [1] is on record as -33%; in the test listed under Rattus norvegicus [5], -55%; with Rattus norvegicus [2], -26%; in the test listed under Rattus norvegicus [6], -4%. In addition, the Relative potency in the test filed under Rattus norvegicus [4] amounted to 0.25.

On to `CC(C)(C)Cc1ccc(C=O)c(O)n1`, for which the Change in the test filed under Rattus norvegicus [1] and in the test with Rattus norvegicus [2] was -47% throughout. Further, the Relative potency in the test filed under Rattus norvegicus [4] came out at 5.9.

As for `CC(C)(C)Cc1ccc(CO)c(O)n1`, the Change in the test filed under Rattus norvegicus [1] is recorded as -26%; with Rattus norvegicus [2], -40%. Also, in the test listed under Rattus norvegicus [4], the Relative potency came to 5.3.
